According to ChEMBL document CHEMBL4699492, “Discovery of Novel Pyrazolo[3,4-b] Pyridine Derivatives with Dual Activities of Vascular Remodeling Inhibition and Vasodilation for the Treatment of Pulmonary Arterial Hypertension” (J Med Chem, 2020):
pIC50: −log10 of the molar value. Values after ≈ are worked out from the molar mass of the structure shown. Active and inactive are the calls of the source. The rule behind the calls is not given here.

Legend:
[1] = biological target: AMP-activated protein kinase, AMPK (Homo sapiens) (UniProt P54646+O43741+P54619+Q9UGJ0+Q9Y478+Q13131+Q9UGI9); assay: Inhibition of AMPK in hypoxia-induced HLF1 cells assessed as reduction in cell migration measured after 24 hrs by wound healing assay; format: cell-based; conditions: dose microM 5-10, time 24.0 hrs
How it was run: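 Wound-healing assay. 5 × 10^4 cells were seeded per well and grown 24 h to near confluence. The monolayer was scratched with a pipette tip and washed with PBS. Cells were then kept in 1% FBS medium with TGF-β (10 ng/mL) or under hypoxia (1% O2, 5% CO2, 94% N2), alone or with compound. Migration ran 24 h at 37 °C, imaged at 0 and 24 h. Mean ± SD from three independent experiments.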

[2] = Antiproliferative activity against HLF1 cells measured after 48 hrs under hypoxic condition by CCK8 assay; format: functional, cell-based; conditions: Homo sapiens, HLF1, 48 h
How it was run: (§1)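 HPASMCs were grown in high-glucose D-MEM with 20% FBS, and HLF1 in D-MEM/F-12 (1:1) with 10% FBS. Cells were seeded for exponential growth, then exposed to a range of compound concentrations for 48 h at 37 °C under hypoxia (1% O2, 5% CO2, 94% N2). CCK-8 was added for 4 h and absorbance read at 490 nm. IC50 came from dose-response curves averaged over three independent experiments.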

[3] = test system: Rattus norvegicus; assay: Inhibition of vascular remodeling activity in Sprague-Dawley rat model of hypoxia-induced pulmonary artery hypertension assessed as reduction in Smad2 phosphorylation in lungs at 10 mg/kg, po administered daily for 2 weeks by Western blot analysis; format: functional, organism-based
How it was run: (§2)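 Hypoxic PAH model in male SD rats (160-200 g) kept at 10% O2 for 4 weeks. Oral dosing at 10 mg/kg daily for 14 days, suspended in 0.5% CMC-Na; control and hypoxia groups received vehicle only. Lungs homogenized in RIPA with protease and phosphatase inhibitors. 30 µg protein run on 10% SDS-PAGE, then PVDF blotting, with β-actin as loading reference. Three independent runs.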

[4] = test system: Rattus norvegicus; assay: Inhibition of vascular remodeling activity in Sprague-Dawley rat model of hypoxia-induced pulmonary artery hypertension assessed as reduction in alpha-SMA expression in lungs at 10 mg/kg, po administered daily for 2 weeks by Western blot analysis; format: functional, organism-based
How it was run: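 Lungs came from hypoxic SD rats (10% O2, 4 weeks) dosed orally at 10 mg/kg daily for 14 days. Tissue was homogenised in RIPA buffer with protease and phosphatase inhibitors. 30 µg of protein was run on 10% SDS-PAGE and transferred to PVDF. Blots were probed overnight at 4 °C with anti-α-SMA (1:1000) and anti-β-actin (1:2000) and detected by fluorescence.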

[5] = Effect on total AMPK level in lungs of Sprague-Dawley rat model of hypoxia-induced pulmonary artery hypertension at 10 mg/kg, po administered daily for 2 weeks by Western blot analysis; format: ADME, organism-based; conditions: in vivo, 336 h; how it was run: as §2
[6] = Effect on total ACC level in lungs of Sprague-Dawley rat model of hypoxia-induced pulmonary artery hypertension at 10 mg/kg, po administered daily for 2 weeks by Western blot analysis; format: ADME, organism-based; conditions: in vivo, 336 h; how it was run: as §2
[7] = test system: Rattus norvegicus; assay: Inhibition of vascular remodeling activity in Sprague-Dawley rat model of hypoxia-induced pulmonary artery hypertension assessed as right ventricular systolic pressure at 10 mg/kg, po administered daily for 2 weeks by catheter method (reference value: 26.2 mmHg); format: functional
[8] = test system: Aorta; assay: Vasodilating activity in Sprague-Dawley rat aortic rings assessed as reduction in phenylephrine-induced contractions at 1 uM relative to control; format: functional
How it was run: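 Thoracic aorta from male SD rats (250-280 g) anesthetized with chloral hydrate, cut into 4 mm rings. Rings held in Krebs-Henseleit at 37 °C gassed with 95% O2/5% CO2, under 2 g resting tension, equilibrated 60 min, and precontracted with 10^-7 M phenylephrine. Cumulative concentrations of 3×10^-9 to 10^-6 M (final) applied. Percent relaxation of the initial contraction taken at 1 µM, and EC50 derived.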

[9] = test system: Pulmonary Artery Smooth Muscle Cells; assay: Stimulation of sGC in HPASMC assessed as increase in intracellular cGMP level at 100 uM measured after 1 hr in absence of PDE5 inhibitor IBMX by cGMP-d2/europium cryptate reagent based HTRF assay relative to control; format: tissue-based; conditions: Homo sapiens
How it was run: (§3)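 HPASMCs were suspended at 100,000 cells/mL in PBS with 0.2% BSA, with or without 10 µM ODQ. Compounds were added as a 6-point, 10-fold dilution series; the top 2× stock was 200 µM. Incubation was 1 h at room temperature, in triplicate. cGMP-d2 in lysis buffer and europium cryptate were then added for 1 h before HTRF reading. Three independent experiments.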

[10] = Solubility of compound in water at pH 7.3; format: physicochemical; conditions: buffer
[11] = test system: Pulmonary Artery Smooth Muscle Cells; assay: Stimulation of sGC in HPASMC assessed as increase in intracellular cGMP level measured after 1 hr in absence of PDE5 inhibitor IBMX and sGC inhibitor ODQ by cGMP-d2/europium cryptate reagent based HTRF assay; format: tissue-based; conditions: Homo sapiens, filed as activator; how it was run: as §3
[12] = Antiproliferative activity against HPASMC measured after 48 hrs under hypoxic condition by CCK8 assay; format: functional, tissue-based; conditions: Homo sapiens, Pulmonary Artery Smooth Muscle Cells; how it was run: as §1
[13] = Solubility of compound in water at pH 3.5; format: physicochemical; conditions: buffer
[14] = biological target: cGMP-specific 3',5'-cyclic phosphodiesterase (Homo sapiens) (UniProt O76074); assay: Inhibition of PDE5A1 catalytic domain (535 to 860 residues) (unknown origin) expressed in Escherichia coli BL21 (DE3) at 100 nM using [3H]cGMP as substrate after 15 mins by liquid scintillation counting method relative to control
How it was run: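 PDE reaction in 50 mM Tris-HCl pH 8.0 with 4 mM MnCl2 or 10 mM MgCl2 and 1 mM DTT, using 3H-cGMP substrate. Run 15 min at room temperature, stopped with 0.2 M ZnSO4, and product precipitated with 0.2 M Ba(OH)2. Radioactivity of the supernatant counted by liquid scintillation. Inhibition rate calculated, with sildenafil as reference.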

[15] = test system: Rattus norvegicus; assay: Inhibition of vascular remodeling activity in Sprague-Dawley rat model of hypoxia-induced pulmonary artery hypertension assessed as weight ratio of right ventricle/left ventricle plus septum at 10 mg/kg, po administered daily for 2 weeks (reference value: 0.63); format: functional
[16] = test system: Rattus norvegicus; assay: In vivo inhibition of AMPK in Sprague-Dawley rat model of hypoxia-induced pulmonary artery hypertension assessed as reduction in AMPK phosphorylation in lungs at 10 mg/kg, po administered daily for 2 weeks by Western blot analysis; format: functional, organism-based; how it was run: as §2
[17] = Protein binding in human plasma; format: ADME, cell-free; conditions: read-out: PPB (converted)
[18] = test system: Rattus norvegicus; assay: In vivo inhibition of AMPK in Sprague-Dawley rat model of hypoxia-induced pulmonary artery hypertension assessed as reduction in ACC phosphorylation in lungs at 10 mg/kg, po administered daily for 2 weeks by Western blot analysis; format: functional, organism-based; how it was run: as §2
[19] = test system: Rattus norvegicus; assay: Inhibition of vascular remodeling activity in Sprague-Dawley rat model of hypoxia-induced pulmonary artery hypertension assessed as reduction in TGFbeta expression in lungs at 10 mg/kg, po administered daily for 2 weeks by Western blot analysis; format: functional, organism-based; how it was run: as §2
[20] = test system: Rattus norvegicus; assay: In vivo stimulation of sGC in Sprague-Dawley rat model of hypoxia-induced pulmonary artery hypertension assessed as increase in phosphorylation levels of VASP in lungs at 10 mg/kg, po administered daily for 2 weeks by Western blot analysis; format: functional, organism-based

In the case of `Cc1ccccc1COc1nc2c(cc1-c1nc(N)cc(N)n1)c(C)nn2-c1ccccc1`, the inhibition [1] was “Dose-dependent effect”, the pIC50 [2] was 4.46 and the inhibition [3] was “Active”. The inhibition [4] was “Active”, the Activity [5] was “Non-Toxic” and the Activity [6] was “Non-Toxic”. For the same molecule, the Activity [7] was 22 mmHg, the Emax at 1 µM [8] was 63.2% and the Activity [9] was 5%. The solubility [10] was 0.034 µg/mL (≈ 0.0777 µM), the Activity [11] was “Active” and the pIC50 [12] was 4.68. It also gave a solubility [13] of 0.028 µg/mL (≈ 0.064 µM), an inhibition [14] of 4.3% and a Ratio [15] of 0.38. The inhibition [16] was “Active”, the fraction unbound [17] was 0.002 and the inhibition [18] was “Active”. The inhibition [19] was “Active” and the Activity [20] was “Active”.
